{"source": "paper PMC6235520", "about": "(Science Advances, 2018)", "key": {"human KCNQ1": {"biological_target": "human KCNQ1 (Homo sapiens, UniProt P51787)", "sequence (P51787 whole entry)": "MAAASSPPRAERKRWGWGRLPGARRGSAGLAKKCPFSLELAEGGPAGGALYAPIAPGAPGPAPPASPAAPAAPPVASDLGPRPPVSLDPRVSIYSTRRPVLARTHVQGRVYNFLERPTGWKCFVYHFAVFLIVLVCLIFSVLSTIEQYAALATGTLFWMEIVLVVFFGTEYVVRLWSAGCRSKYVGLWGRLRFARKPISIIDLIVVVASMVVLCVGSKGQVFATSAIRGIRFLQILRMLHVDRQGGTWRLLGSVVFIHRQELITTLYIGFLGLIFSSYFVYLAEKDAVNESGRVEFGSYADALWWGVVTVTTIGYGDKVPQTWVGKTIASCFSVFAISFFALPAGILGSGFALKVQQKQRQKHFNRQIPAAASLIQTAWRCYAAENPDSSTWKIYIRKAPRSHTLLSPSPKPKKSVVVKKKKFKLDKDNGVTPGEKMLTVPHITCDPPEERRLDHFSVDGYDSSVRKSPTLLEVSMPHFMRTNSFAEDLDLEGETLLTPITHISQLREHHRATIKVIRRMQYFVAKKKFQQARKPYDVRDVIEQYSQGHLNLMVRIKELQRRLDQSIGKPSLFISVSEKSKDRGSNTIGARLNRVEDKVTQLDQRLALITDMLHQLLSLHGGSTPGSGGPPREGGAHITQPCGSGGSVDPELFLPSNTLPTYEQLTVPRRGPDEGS", "assay": "Two-electrode voltage clamp of KCNQ1 expressed in Xenopus laevis oocytes", "format": "cell-based", "settings": "for negative shift in the voltage dependence of KCNQ1 activation: 100 μM compound; for effect on KCNQ1 gating kinetics (activation and deactivation rates): MTX 30 µM, CPT1 100 µM"}, "KCNQ1-R243A/KCNE1": {"tested_on": "KCNQ1-R243A/KCNE1", "assay": "Two-electrode voltage clamp of KCNQ1-R243A/KCNE1 in Xenopus oocytes", "format": "cell-based, human", "settings": "MTX 10 μM; CPT1 100 µM", "summary_of_the_method": "(§1)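 Mutant channels were made by site-directed mutagenesis and expressed from human cRNA (α-subunit 10 ng per oocyte) in stage V–VI oocytes for 2–5 days at 16°C. Room-temperature TEVC used a pH 7.6 Hepes-buffered bath with 4 mM KCl. Compound was perfused for 3 min, then currents were recorded at −80 to +40 mV in 20-mV steps. Fold current augmentation was plotted against voltage.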"}, "KCNQ1-R243A": {"tested_on": "KCNQ1-R243A", "assay": "Two-electrode voltage clamp of KCNQ1-R243A mutant in Xenopus oocytes", "format": "cell-based, human", "settings": "MTX 10 μM; CPT1 100 µM", "summary_of_the_method": "as §1"}, "[1]": {"settings": "rats fed Mallotus philippensis extract; cited from earlier work"}, "KCNQ1": {"tested_on": "KCNQ1", "settings": "cited from earlier work"}, "KCNQ2-R213A/KCNQ3-R242A": {"tested_on": "KCNQ2-R213A/KCNQ3-R242A", "assay": "Two-electrode voltage clamp of KCNQ2-R213A/KCNQ3-R242A", "format": "cell-based, human"}, "[2]": {"settings": "cited from earlier work"}, "KCNQ2/3 channels": {"tested_on": "KCNQ2/3 channels", "settings": "cited from earlier work"}, "hERG": {"tested_on": "hERG", "settings": "cited from earlier work"}, "KCNQ2/KCNQ3-R242A": {"tested_on": "KCNQ2/KCNQ3-R242A", "assay": "Two-electrode voltage clamp of KCNQ2/KCNQ3-R242A in Xenopus oocytes", "format": "cell-based, human", "settings": "compared with KCNQ2-R213A/KCNQ3 and wild type"}, "[3]": {"assay": "Pharmacokinetics in rats fed Mallotus philippensis extract", "settings": "equates to 2 μg/ml"}, "KCNQ1-KCNE3": {"tested_on": "KCNQ1-KCNE3", "assay": "Two-electrode voltage clamp of KCNQ1-KCNE3 in Xenopus oocytes", "format": "cell-based, human", "settings": "30 μM, across the voltage range studied", "summary_of_the_method": "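Human KCNQ1 and KCNE3 cRNAs were injected into defolliculated stage V–VI oocytes (α-subunit cRNA 10 ng total per oocyte) and held 2–5 days at 16°C in Barth's with penicillin/streptomycin. Room-temperature TEVC used bath 96 mM NaCl, 4 mM KCl, 1 mM MgCl2, 1 mM CaCl2, 10 mM Hepes pH 7.6. Test compound was perfused 3 min at 1 ml/min. Prepulses were −80 to +40 mV in 20-mV steps, with tails at −30 mV; n = 8.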"}, "KCNQ1-KCNE1": {"biological_target": "KCNQ1-KCNE1 (Homo sapiens, UniProt P51787)", "sequence (P51787 whole entry)": "as above", "assay": "Two-electrode voltage clamp of KCNQ1-KCNE1 in Xenopus oocytes", "format": "cell-based"}, "KCNQ2-R213A/KCNQ3": {"tested_on": "KCNQ2-R213A/KCNQ3", "assay": "Two-electrode voltage clamp of KCNQ2-R213A/KCNQ3 in Xenopus oocytes", "format": "cell-based, human", "settings": "at a given voltage"}, "KCNQ1-KCNE4": {"tested_on": "KCNQ1-KCNE4", "assay": "Two-electrode voltage clamp of KCNQ1-KCNE4 in Xenopus oocytes", "format": "cell-based, human", "settings": "30 μM", "summary_of_the_method": "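Oocytes (stage V–VI, defolliculated) were co-injected with human KCNQ1 and KCNE4 cRNAs (α-subunit 10 ng total) and kept 2–5 days at 16°C. TEVC was run at room temperature in 4 mM KCl/96 mM NaCl Hepes bath, pH 7.6, after 3-min gravity perfusion of 30 μM test compound. Raw tail currents at −30 mV followed prepulses from −80 to +40 mV; n = 5.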"}, "BK": {"tested_on": "BK", "settings": "cited from earlier work"}}, "note": "Several values for one entry are separate records, joined by “and”; a condition that tells them apart may be missing. Equal entries are not always repeated. Where two headings read alike, the source gives them in different places.", "data": [{"compound": "CCC1=C(O)C(=O)CC1", "note": "[CPT1, 3-ethyl-2-hydroxy-2-cyclopenten-1-one]", "values": [{"measurement": "EC50", "setting": "human KCNQ1", "value": 0.1, "unit": "µM"}, {"measurement": "negative shift in the voltage dependence of KCNQ1 activation", "setting": "human KCNQ1", "value": "−5", "unit": "mV"}, {"measurement": "potency on KCNQ1 relative to MTX", "setting": "human KCNQ1; CPT1 versus MTX", "value": 100, "unit": "fold"}, {"measurement": "effect on KCNQ1 gating kinetics (activation and deactivation rates)", "setting": "human KCNQ1", "value": "statistically significant speeding of activation and slowing of deactivation"}, {"measurement": "KCNQ1 current fold increase", "setting": "human KCNQ1; at −60 mV, 100 μM", "value": 2.7, "unit": "fold"}, {"measurement": "sensitivity of KCNQ1-R243A/KCNE1 complexes to compound", "setting": "KCNQ1-R243A/KCNE1", "value": "eliminated"}, {"measurement": "sensitivity of KCNQ1-R243A to compound", "setting": "KCNQ1-R243A", "value": "eliminated"}]}, {"compound": "CC(=O)c1c(O)c(C)c(O)c(Cc2c(O)c3c(c(C(=O)/C=C/c4ccccc4)c2O)OC(C)(C)C=C3)c1O", "note": "[MTX, mallotoxin]", "values": [{"measurement": "oral bioavailability", "setting": "[1]", "value": "> 20", "unit": "%"}, {"measurement": "plasma concentrations", "setting": "[1]", "value": "> 2000", "unit": "ng/mL"}, {"measurement": "shift in KCNQ1 activation voltage dependence", "setting": "human KCNQ1; 30 μM MTX", "value": "−27", "unit": "mV"}, {"measurement": "effect on KCNQ1 current in presence of UCL2077", "setting": "human KCNQ1; 30 μM MTX, UCL2077 10 μM, hyperpolarized voltages", "value": "still augmented"}, {"measurement": "rescue of KCNQ1 from inhibition by UCL2077", "setting": "human KCNQ1; 30 μM MTX, UCL2077 10 μM, positive voltages", "value": "ineffective"}, {"measurement": "negative shift in the voltage dependence of KCNQ1 activation", "setting": "human KCNQ1", "value": "−27", "unit": "mV"}, {"measurement": "MTX effects on KCNQ1 in high extracellular K+", "setting": "human KCNQ1; 50 mM extracellular K+, 10 µM MTX", "value": "preserved"}, {"measurement": "EC50", "setting": "human KCNQ1; EC50 (dose response) for the ΔV0.5 activation of KCNQ1", "value": "9.4 ± 0.1", "unit": "µM"}, {"measurement": "EC50", "setting": "human KCNQ1; KCNQ1 activation EC50, at −40 mV", "value": "9.9 µM and 10 µM"}, {"measurement": "effect on KCNQ1 gating kinetics (activation and deactivation rates)", "setting": "human KCNQ1", "value": "speeded KCNQ1 activation and slowed its deactivation"}, {"measurement": "KCNQ1 current fold increase", "setting": "human KCNQ1; at −40 mV, 30 μM", "value": 5.4, "unit": "fold"}, {"measurement": "effect on KCNQ1 potassium channel", "setting": "KCNQ1", "value": "activate"}, {"measurement": "sensitivity of KCNQ1-R243A/KCNE1 complexes to compound", "setting": "KCNQ1-R243A/KCNE1", "value": "completely insensitive"}, {"measurement": "sensitivity of RA-RA KCNQ2/3 channels to MTX", "setting": "KCNQ2-R213A/KCNQ3-R242A", "value": "insensitive"}, {"measurement": "toxicity", "setting": "[2]", "value": "toxic in large doses"}, {"measurement": "effect on KCNQ2/3 channels", "setting": "KCNQ2/3 channels", "value": "activates"}, {"measurement": "sensitivity of KCNQ1-R243A to compound", "setting": "KCNQ1-R243A", "value": "completely insensitive"}, {"measurement": "effect on hERG potassium channel", "setting": "hERG", "value": "activate"}, {"measurement": "efficacy of MTX on KCNQ2/KCNQ3-R242A channels", "setting": "KCNQ2/KCNQ3-R242A", "value": "even more efficacious"}, {"measurement": "plasma level converted to molar concentration", "setting": "[3]", "value": 4, "unit": "µM"}, {"measurement": "effect on KCNQ1-KCNE3 channels", "setting": "KCNQ1-KCNE3", "value": "moderately inhibited"}, {"measurement": "EC50", "setting": "KCNQ1-KCNE1", "value": "27.9 ± 0.3", "unit": "µM"}, {"measurement": "shift of V0.5 of activation of KCNQ1-KCNE1", "setting": "KCNQ1-KCNE1; 30 μM MTX", "value": "−45", "unit": "mV"}, {"measurement": "effect on KCNQ1-KCNE1 currents", "setting": "KCNQ1-KCNE1; 30 μM, across the voltage range tested", "value": "strongly augmented"}, {"measurement": "MTX-induced shift in the V0.5 of activation versus wild-type KCNQ2/3", "setting": "KCNQ2-R213A/KCNQ3", "value": "slightly greater"}, {"measurement": "effect on KCNQ1-KCNE4 activity", "setting": "KCNQ1-KCNE4", "value": "minor augmentation"}, {"measurement": "effect on BK potassium channel", "setting": "BK", "value": "activate"}]}]}
